Source: PubChem (several laboratories)
Redox H2O2 prof = compounds producing H2O2 with reducing agent – biochemical, NIH compound library profiling, artefact control for MLSCN library redox annotation, primary screen; activation, % at 10 µM; DTT-dependent redox cycling H2O2, phenol red/HRP absorbance; 100% = 100 µM peroxide control, 0% = buffer; actives 0.03% (n = 200,000);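 active = activation of at least 50% relative to the plate's high and low controls in the primary single-dose screen; inactive = activation below 50%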;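 note: compound incubated with DTT at 0.8 mM final as the reducing agent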
G6PDH CS = inhibits Leuconostoc G6PDH, flagging false hits in G6PDH-based assays; AID 1020; inhibition, % at 5 µM; actives 0.12% (n = 200,000); Purified L. mesenteroides G6PDH, diaphorase/resazurin coupled fluorescence, 45 min
Diaph inh CS = counter-screen for diaphorase-based assays: diaphorase inhibitors and chemical oxidizers; diaphorase resazurin-to-resorufin fluorescence, NADH, 16 min; bacterial (C. kluyveri) enzyme, not human; inhibition, % at 20 µM; actives 0.69% (n = 190,000);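 active = primary screen inhibition at 20 µM above a set limit, cut at about 50% in these data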;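 note: plate controls were DMSO with full reaction for no effect and wells lacking NADH for full effect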
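Benchmarks: positive control wells lacking NADH, neutral wells with DMSO only. System: bacterial diaphorase enzyme (C. kluyveri). Input: 0.14 U/mL diaphorase, enzyme working solution. Detection: resorufin fluorescence, excitation 544 nm, emission 590 nm. Times: 16-min room-temperature incubation before reading.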
L major viab = inhibitors of Leishmania major promastigote growth; Leishmania major promastigotes, resazurin fluorescence viability; inhibition, % at 10 µM; actives 9% (n = 200,000); AID 1063;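 note: promastigotes grown with compound for 44 hours at 28 °C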
Diaphorase act = diaphorase activation or chemical reduction counter-screen; actives 0.005% (n = 190,000); activation factor at 20 µM; Diaphorase/resazurin coupled assay, resorufin fluorescence, 16 min; active compounds read high; 1 = vehicle wells, 0 = NADH-free wells;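 active = diaphorase activity raised at least twofold by the compound at 20 µM; inactive = activation factor below 2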
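Material: Clostridium kluyveri diaphorase, purified enzyme; Quantity: enzyme 0.07 U/mL final; Medium: HEPES pH 7.4 buffer with MgCl2 and Tween 20; Dosing: single compound dose of 20 µM, 1% DMSO final; Schedule: 16 min reaction at room temperature; Measured by: red resorufin fluorescence at 544/590 nm excitation/emission.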
PfG6PD inh = PfG6PD (Plasmodium falciparum) enzyme inhibition. PfGluPho enzyme, NADPH resazurin-diaphorase fluorescence. inhibition, % at 20 µM. actives 0.78% (n = 350,000);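 active = inhibition reaching at least a set limit at 20 µM in the primary screen, cut at about 59% in these data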;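 note: 0% = DMSO wells with substrate and 100% = DMSO wells lacking glucose-6-phosphate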
PfG6PD confirm = confirmation of Plasmodium falciparum G6PD inhibitors | recombinant PfGluPho, NADPH-diaphorase-resazurin fluorescence | actives 34% (n = 2,400) | shares compounds with PfG6PD inh | AID 504753 | inhibition, % at 20 µM;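 active = inhibition of at least 50% at 20 µM in any single replicate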;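 note: 0% = DMSO with substrate and 100% = DMSO lacking glucose-6-phosphate substrate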
Diaphorase 10uM = diaphorase inhibition or oxidation at 10 uM NADPH | shares compounds with PfG6PD inh | diaphorase-coupled resazurin reduction, fluorescence, NADPH 10 uM | inhibition, % at 20 µM | actives 39% (n = 820) | AID 504862;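 active = average inhibition reaching 50% or more with the compound at 20 µM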;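 note: resorufin red fluorescence formed as diaphorase reduces resazurin using NADPH; 0% = DMSO with enzyme and 100% = DMSO without enzyme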
Diaph ctr 30uM = counter-screen for P. falciparum G6PD inhibitors: diaphorase inhibitors, oxidizers; shares compounds with PfG6PD inh; Diaphorase/resazurin coupled assay, resorufin fluorescence, 30 uM NADPH; inhibition, % at 20 µM; actives 29% (n = 820); AID 504863;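 active = inhibition averaging 50% or more, tested at 20 µM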;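 note: 0% = DMSO with enzyme and 100% = DMSO wells lacking diaphorase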
* hit, by the source's call; · = no result given. This excerpt belongs to a sample that is enriched for hits. Cut-off read from the data, not from the text of the source, unless noted: active = inhibition above about 50%; inactive = the rest.

SMILES	Redox H2O2 prof	G6PDH CS	Diaph inh CS	L major viab	Diaphorase act	PfG6PD inh	PfG6PD confirm	others
CCc1ccc2[nH]c(C(=O)Nc3ccc4c(c3)OCO4)cc2c1	·	·	·	·	·	14.2	·
CCOC(=O)c1c(C)n(C)c2ccc(O)c(CN3CCN(C)CC3)c12	-0.8	14.7	31.4	-3.3	0.7	8.2	·
Clc1ccc2nc(-c3ccc(Br)s3)cn2c1	-3.2	-31.7	23.1	5.8	0.8	80.4*	50.8*	Diaphorase 10uM=37.9;Diaph ctr 30uM=41.7
COc1ccc(Cc2cc(NCc3ccccc3)c3ncn(C(C)C)c3c2)cc1	·	·	·	·	·	54.8	·
COc1cc(Br)c(C(=O)c2nccc3cc(OC)c(OC)cc23)cc1OC	·	·	·	·	·	88.2*	-21.2
COc1ccc(-c2nc3ccc([N+](=O)[O-])cc3[nH]2)cc1	0.2	15.0	12.4	13.3	0.9	109.5*	45.6
CO/N=C/c1ccc(Oc2ccc([N+](=O)[O-])cc2[N+](=O)[O-])c(OC)c1	0.4	10.4	8.6	8.0	0.9	94.5*	43.5
O=C(CSc1nc2ccc(Cl)cc2[nH]1)NC1CCCc2ccccc21 (stereo not drawn)	-0.4	-9.3	9.5	8.9	0.9	107.2*	55.2*	Diaphorase 10uM=42.0;Diaph ctr 30uM=34.2
O=C1C(Cl)=C(NC(=O)c2ccccc2)C(=O)C(Cl)=C1NC(=O)c1ccccc1	·	·	·	·	·	113.8*	109.9*	Diaphorase 10uM=86.2*;Diaph ctr 30uM=61.4*
CCCCNC1=CC(=O)C(NCCCC)=CC1=O	·	·	·	·	·	62.2*	-3.1
Cc1cc(SCC(=O)N/N=C/c2ccco2)nc2ccccc12	6.2	5.6	16.3	3.5	0.8	79.6*	52.2*	Diaphorase 10uM=57.6*;Diaph ctr 30uM=48.4
CN(CC1CCCO1)S(=O)(=O)c1ccc(C(=O)Nc2ccccc2F)cc1 (stereo not drawn)	·	·	·	·	·	-8.1	·
COc1cccc2nc3cc(C)c(C)cc3nc12	·	·	·	·	·	95.6*	57.0*	Diaphorase 10uM=46.1;Diaph ctr 30uM=43.0
O=c1c2ccccc2sn1-c1ccccc1F	·	·	·	·	·	121.6*	108.9*	Diaphorase 10uM=-8.4;Diaph ctr 30uM=8.2
COc1ccc(NC(=O)CSc2nnc(-c3cccc(O)c3)o2)cc1	·	·	·	·	·	80.2*	38.5
C=CCn1c(SCC(=O)NC2CCS(=O)(=O)C2)nc2sc(CC)cc2c1=O (stereo not drawn)	0.0	14.3	8.1	6.2	0.9	-9.7	·
COc1ccc(-c2cn3cc(C)ccc3n2)cc1Br	-0.3	3.6	5.0	84.1*	0.9	103.3*	53.8*	Diaphorase 10uM=45.4;Diaph ctr 30uM=30.3
C[C@@H]1ON(C)[C@H]2C[C@H]3c4[nH]c5ccc(-c6ccc7c(c6)OCO7)cc5c4CCN3C(=O)[C@@H]12	·	·	·	·	·	76.2*	44.2
CC1CCCCN1CCCNC(=O)c1ccc(Br)cc1 (stereo not drawn)	·	·	·	·	·	0.9	·
CCOc1ccccc1CN1CCCC(CNS(=O)(=O)c2ccc(OC)cc2)C1 (stereo not drawn)	·	·	·	·	·	-6.4	·
CSc1nc(C)c2c(n1)N(c1ccc(C(C)C)cc1)CC2	-3.1	4.7	25.7	-0.5	0.7	9.5	·
O=C(NC1=C(NC2CCS(=O)(=O)C2)C(=O)c2ccccc2C1=O)c1ccccc1 (stereo not drawn)	0.1	51.4*	71.5*	99.4*	0.3	103.8*	95.4*	Diaphorase 10uM=98.2*;Diaph ctr 30uM=90.0*
CNC(=O)c1cc(S(=O)(=O)Nc2ccc3c(c2)OCO3)ccc1C	·	·	·	·	·	8.0	·
CC1C(=O)C(C)(C)C(=O)OC1c1ccccc1 (stereo not drawn)	·	·	·	·	·	-4.3	·
Cn1ccc(C(=O)Nc2cccnc2Cl)n1	·	·	·	·	·	4.9	·
Cc1cc(/C=N/O)c(C)n1-c1ccc(Br)cc1	0.1	3.9	6.3	5.6	0.9	9.9	·
COc1ccc(N2CCN(C(=O)Cn3c(=O)[nH]c4ccsc4c3=O)CC2)cc1	-2.7	12.5	-5.8	23.0	1.1	-5.1	·
OC1CCN(C(c2ccc3ncccc3c2)c2nnnn2C2CCCCC2)CC1 (stereo not drawn)	-1.0	6.2	12.6	4.6	0.9	-3.0	·
